{"source": "ChEMBL document CHEMBL1155169", "about": "“Influence of morbid obesity on the single-dose pharmacokinetics of daptomycin” (Antimicrob Agents Chemother, 2007)", "key": {"[1]": {"assay": "Total clearance in morbidly obese human at 461 mg infused over 30 mins", "format": "ADME, organism-based", "settings": "in vivo, iv", "method_in_brief": "(§1)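 Adult females received 4 mg/kg daptomycin by total body weight, IV over 30 min. Plasma sampled to 24 h and assayed by HPLC-UV at 214 nm. Total clearance = dose/AUC0-∞ (trapezoidal AUC0-24 plus C24/kel). Normalized to total body weight, ideal body weight (45.5 + 2.3 × inches over 5 ft) or fat-free weight from bioelectric impedance.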"}, "[2]": {"assay": "Renal clearance per kg of fat-free weight in morbidly obese human at 461 mg infused over 30 mins", "format": "ADME, organism-based, Kidney", "settings": "in vivo, iv, read-out: CL_renal (converted)", "method_in_brief": "(§2)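 Adult females were given a single 30-min IV infusion (4 mg/kg total body weight). Bladder voided before dosing, then urine collected for 24 h. Urine and plasma assayed by HPLC-UV at 214 nm. Renal clearance = 24-h urinary amount / plasma AUC0-24. Normalized to total body weight, ideal body weight or bioimpedance fat-free weight.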"}, "Homo sapiens [3]": {"organism": "Homo sapiens", "assay": "Volume of distribution per kg of fat-free weight in morbidly obese human at 461 mg infused over 30 mins", "format": "ADME, organism-based", "settings": "in vivo, iv, 0.5 h"}, "[4]": {"assay": "Cmax in morbidly obese human at 461 mg infused over 30 mins", "format": "ADME, organism-based", "parameters": "dose 461 mg", "settings": "in vivo, iv"}, "[5]": {"assay": "Renal clearance per kg of total body weight in morbidly obese human at 461 mg infused over 30 mins", "format": "ADME, organism-based, Kidney", "settings": "in vivo, iv, read-out: CL_renal (converted)", "method_in_brief": "as §2"}, "Homo sapiens [6]": {"organism": "Homo sapiens", "assay": "Total clearance per kg of total body weight in normal weight human at 236 mg infused over 30 mins", "format": "ADME, organism-based", "settings": "in vivo, iv, 0.5 h", "method_in_brief": "as §1"}, "[7]": {"assay": "AUC (0 to infinity) in normal weight human at 236 mg infused over 30 mins", "format": "ADME, organism-based", "parameters": "dose 236 mg, time infinity", "settings": "plasma, iv", "method_in_brief": "(§3)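 Single 30-min IV infusion at 4 mg/kg total body weight in adult females. Plasma sampled at 0.5, 1, 1.5, 2, 4, 8, 12 and 24 h and assayed by HPLC-UV at 214 nm. kel came from log-linear regression, giving t1/2 = ln2/kel. AUC0-∞ is the linear-trapezoidal AUC0-24 plus C24/kel.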"}, "[8]": {"assay": "Half life in normal weight human at 236 mg infused over 30 mins", "format": "ADME, organism-based", "settings": "in vivo, iv", "method_in_brief": "as §3"}, "Homo sapiens [9]": {"organism": "Homo sapiens", "assay": "Volume of distribution per kg of fat-free weight in normal weight human at 236 mg infused over 30 mins", "format": "ADME, organism-based", "settings": "in vivo, iv, 0.5 h"}, "[10]": {"assay": "Cmax in human at 4 mg/kg of total body weight", "format": "ADME, organism-based", "parameters": "dose 4 mg/kg", "settings": "in vivo"}, "[11]": {"assay": "Cmin in normal weight human at 236 mg infused over 30 mins after 24 hrs", "format": "ADME, organism-based", "settings": "in vivo, iv, read-out: Cmin"}, "[12]": {"assay": "Renal clearance in morbidly obese human at 461 mg infused over 30 mins", "format": "ADME, organism-based, Kidney", "settings": "in vivo, iv, read-out: CL_renal (converted)", "method_in_brief": "as §2"}, "Homo sapiens [13]": {"organism": "Homo sapiens", "assay": "Total clearance per kg of total body weight in morbidly obese human at 461 mg infused over 30 mins", "format": "ADME, organism-based", "settings": "in vivo, iv, 0.5 h", "method_in_brief": "as §1"}, "[14]": {"assay": "Total clearance in normal weight human at 236 mg infused over 30 mins", "format": "ADME, organism-based", "settings": "in vivo, iv", "method_in_brief": "as §1"}, "Homo sapiens [15]": {"organism": "Homo sapiens", "assay": "Total clearance per kg of fat-free weight in normal weight human at 236 mg infused over 30 mins", "format": "ADME, organism-based", "settings": "in vivo, iv, 0.5 h", "method_in_brief": "as §1"}, "[16]": {"assay": "Protein binding in morbidly obese human serum at 461 mg infused over 30 mins", "format": "ADME, cell-free", "settings": "iv, read-out: PB (converted)", "method_in_brief": "(§4)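 Serum (separator tubes) was drawn at 0.5, 2 and 8 h after a single 30-min IV infusion of 4 mg/kg (total body weight) in adult females. Samples were spun at 1,500 × g for 10 min and stored at −80°C. Binding was measured by equilibrium dialysis, solid-phase extraction and LC-MS, linear over 1–250 μg/ml.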"}, "[17]": {"assay": "Volume of distribution in morbidly obese human at 461 mg infused over 30 mins", "format": "ADME, organism-based", "settings": "in vivo, iv"}, "[18]": {"assay": "Cmin in morbidly obese human at 461 mg infused over 30 mins after 24 hrs", "format": "ADME, organism-based", "settings": "in vivo, iv, read-out: Cmin"}, "[19]": {"assay": "Cmax in normal weight human at 236 mg infused over 30 mins", "format": "ADME, organism-based", "parameters": "dose 236 mg", "settings": "in vivo, iv"}, "[20]": {"assay": "Renal clearance per kg of total body weight in normal weight human at 236 mg infused over 30 mins", "format": "ADME, organism-based, Kidney", "settings": "in vivo, iv, read-out: CL_renal (converted)", "method_in_brief": "as §2"}, "Homo sapiens [21]": {"organism": "Homo sapiens", "assay": "Volume of distribution per kg of ideal body weight in morbidly obese human at 461 mg infused over 30 mins", "format": "ADME, organism-based", "settings": "in vivo, iv, 0.5 h"}, "Homo sapiens [22]": {"organism": "Homo sapiens", "assay": "Total clearance per kg of ideal body weight in morbidly obese human at 461 mg infused over 30 mins", "format": "ADME, organism-based", "settings": "in vivo, iv, 0.5 h", "method_in_brief": "as §1"}, "[23]": {"assay": "Renal clearance per kg of ideal body weight in morbidly obese human at 461 mg infused over 30 mins", "format": "ADME, organism-based, Kidney", "settings": "in vivo, iv, read-out: CL_renal (converted)", "method_in_brief": "as §2"}, "[24]": {"assay": "Renal clearance per kg of ideal body weight in normal weight human at 236 mg infused over 30 mins", "format": "ADME, organism-based, Kidney", "settings": "in vivo, iv, read-out: CL_renal (converted)", "method_in_brief": "as §2"}, "[25]": {"assay": "Half life in morbidly obese human at 461 mg infused over 30 mins", "format": "ADME, organism-based", "settings": "in vivo, iv", "method_in_brief": "as §3"}, "[26]": {"assay": "Protein binding in normal weight human serum at 236 mg infused over 30 mins", "format": "ADME, cell-free", "settings": "iv, read-out: PB (converted)", "method_in_brief": "as §4"}, "Homo sapiens [27]": {"organism": "Homo sapiens", "assay": "Volume of distribution per kg of total body weight in normal weight human at 236 mg infused over 30 mins", "format": "ADME, organism-based", "settings": "in vivo, iv, 0.5 h"}, "[28]": {"assay": "AUC (0 to infinity) in morbidly obese human at 461 mg infused over 30 mins", "format": "ADME, organism-based", "parameters": "dose 461 mg, time infinity", "settings": "plasma, iv", "method_in_brief": "as §3"}, "Homo sapiens [29]": {"organism": "Homo sapiens", "assay": "Volume of distribution per kg of ideal body weight in normal weight human at 236 mg infused over 30 mins", "format": "ADME, organism-based", "settings": "in vivo, iv, 0.5 h"}, "Homo sapiens [30]": {"organism": "Homo sapiens", "assay": "Total clearance per kg of ideal body weight in normal weight human at 236 mg infused over 30 mins", "format": "ADME, organism-based", "settings": "in vivo, iv, 0.5 h", "method_in_brief": "as §1"}, "[31]": {"assay": "Volume of distribution in normal weight human at 236 mg infused over 30 mins", "format": "ADME, organism-based", "settings": "in vivo, iv"}, "Homo sapiens [32]": {"organism": "Homo sapiens", "assay": "Volume of distribution per kg of total body weight in morbidly obese human at 461 mg infused over 30 mins", "format": "ADME, organism-based", "settings": "in vivo, iv, 0.5 h"}, "[33]": {"assay": "Renal clearance in normal weight human at 236 mg infused over 30 mins", "format": "ADME, organism-based, Kidney", "settings": "in vivo, iv, read-out: CL_renal (converted)", "method_in_brief": "as §2"}, "Homo sapiens [34]": {"organism": "Homo sapiens", "assay": "Total clearance per kg of fat-free weight in morbidly obese human at 461 mg infused over 30 mins", "format": "ADME, organism-based", "settings": "in vivo, iv, 0.5 h", "method_in_brief": "as §1"}, "[35]": {"assay": "Renal clearance per kg of fat-free weight in normal weight human at 236 mg infused over 30 mins", "format": "ADME, organism-based, Kidney", "settings": "in vivo, iv, read-out: CL_renal (converted)", "method_in_brief": "as §2"}}}
{"smiles": "CCCCCCCCCC(=O)N[C@@H](Cc1c[nH]c2ccccc12)C(=O)N[C@H](CC(N)=O)C(=O)N[C@@H](CC(=O)O)C(=O)N[C@@H]1C(=O)NCC(=O)N[C@@H](CCCN)C(=O)N[C@@H](CC(=O)O)C(=O)N[C@H](C)C(=O)N[C@@H](CC(=O)O)C(=O)NCC(=O)N[C@H](CO)C(=O)N[C@@H]([C@H](C)CC(=O)O)C(=O)N[C@@H](CC(=O)c2ccccc2N)C(=O)O[C@@H]1C", "values": [{"measurement": "clearance", "setting": "[1]", "result": 13.7, "unit": "mL/min"}, {"measurement": "CL renal at 0.5 h", "setting": "[2]", "result": 0.153, "unit": "mL/min"}, {"measurement": "Vd", "setting": "Homo sapiens [3]", "result": 0.18, "unit": "L"}, {"measurement": "Cmax", "setting": "[4]", "result": 67.3, "unit": "µg/mL"}, {"measurement": "CL renal at 0.5 h", "setting": "[5]", "result": 0.0733, "unit": "mL/min"}, {"measurement": "CL", "setting": "Homo sapiens [6]", "result": 0.012, "unit": "L/h"}, {"measurement": "AUC(0-inf)", "setting": "[7]", "result": 346, "unit": "µg·h/mL"}, {"measurement": "half-life", "setting": "[8]", "result": 7.72, "unit": "h"}, {"measurement": "Vd", "setting": "Homo sapiens [9]", "result": 0.18, "unit": "L"}, {"measurement": "Cmax", "setting": "[10]", "result": 42.3, "unit": "µg/mL"}, {"measurement": "concentration at 24 h", "setting": "[11]", "result": 3.39, "unit": "µg/mL"}, {"measurement": "CL renal at 0.5 h", "setting": "[12]", "result": 8.33, "unit": "mL/min"}, {"measurement": "CL", "setting": "Homo sapiens [13]", "result": 0.0071, "unit": "L/h"}, {"measurement": "clearance", "setting": "[14]", "result": 12.2, "unit": "mL/min"}, {"measurement": "CL", "setting": "Homo sapiens [15]", "result": 0.016, "unit": "L/h"}, {"measurement": "fraction unbound at 0.5 h", "setting": "[16]", "result": 0.112}, {"measurement": "Vd", "setting": "[17]", "result": 10, "unit": "L"}, {"measurement": "concentration at 24 h", "setting": "[18]", "result": 6.55, "unit": "µg/mL"}, {"measurement": "Cmax", "setting": "[19]", "result": 42.3, "unit": "µg/mL"}, {"measurement": "CL renal at 0.5 h", "setting": "[20]", "result": 0.158, "unit": "mL/min"}, {"measurement": "Vd", "setting": "Homo sapiens [21]", "result": 0.19, "unit": "L"}, {"measurement": "CL", "setting": "Homo sapiens [22]", "result": 0.016, "unit": "L/h"}, {"measurement": "CL renal at 0.5 h", "setting": "[23]", "result": 0.16, "unit": "mL/min"}, {"measurement": "CL renal at 0.5 h", "setting": "[24]", "result": 0.165, "unit": "mL/min"}, {"measurement": "half-life", "setting": "[25]", "result": 8.68, "unit": "h"}, {"measurement": "fraction unbound at 0.5 h", "setting": "[26]", "result": 0.1}, {"measurement": "Vd", "setting": "Homo sapiens [27]", "result": 0.13, "unit": "L"}, {"measurement": "AUC(0-inf)", "setting": "[28]", "result": 581, "unit": "µg·h/mL"}, {"measurement": "Vd", "setting": "Homo sapiens [29]", "result": 0.14, "unit": "L"}, {"measurement": "CL", "setting": "Homo sapiens [30]", "result": 0.013, "unit": "L/h"}, {"measurement": "Vd", "setting": "[31]", "result": 7.69, "unit": "L"}, {"measurement": "Vd", "setting": "Homo sapiens [32]", "result": 0.09, "unit": "L"}, {"measurement": "CL renal at 0.5 h", "setting": "[33]", "result": 9.83, "unit": "mL/min"}, {"measurement": "CL", "setting": "Homo sapiens [34]", "result": 0.015, "unit": "L/h"}, {"measurement": "CL renal at 0.5 h", "setting": "[35]", "result": 0.217, "unit": "mL/min"}]}
